One series has as its system HUVEC. In words: Growth inhibition of HUVEC cells upto 75 microM measured after 72 hrs by MTT assay. The series is classed as cell-based. The conditions noted are these: human. (Formazan colour is commonly taken as a measure of viable cells.)
Series [1] deals with A549. As to the kind of experiment: Growth inhibition of human A549 cells at 50 microM measured after 72 hrs by MTT assay. The series is classed as functional. The conditions noted are these: for inhibition of growth at 50 µM: read-out: GI. The method in brief:
(§1)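 A549, Caco-2 and SF268 cells were grown in DMEM (4.5 g/L glucose) with 10% heat-inactivated FBS and pen-strep at 37 °C, 5% CO2. After 24 h, medium was replaced with compound at 10, 25, 35, 50 or 75 μM (final 0.5% DMSO; vehicle controls) for 72 h. MTT (0.25 mg/mL final) was added for 3 h, formazan was dissolved in DMSO, and A570 minus A690 was read. Triplicate wells per condition were normalized to DMSO control as 100%; IC50 was taken from dose-response curves over ≥3 experiments.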

Another series concerns Caco-2. As to the kind of experiment: Growth inhibition of human Caco-2 cells up to 75 uM measured after 72 hrs by MTT assay. In kind it is functional, cell-based. The method in brief:
as §1

Series [2] has as its system A549. As to the kind of experiment: Growth inhibition of human A549 cells measured after 72 hrs by MTT assay. The series is classed as functional, cell-based. The conditions noted are these: A549, 72 h. In outline: as §1
In another series the test system is SF-268. As to the kind of experiment: Growth inhibition of human SF-268 cells upto 75 microM measured after 72 hrs by MTT assay. The series is classed as functional, cell-based. The method in brief:
as §1

In series [3] the test system is A549. As to the kind of experiment: Antitumor activity against human A549 cells assessed as decrease in STAT3 mRNA expression measured at 50 microM by RT-PCR analysis. In kind it is functional, cell-based. In outline:
(§2)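 A549 cells were treated with 50 μM compound alongside DMSO controls. mRNA levels were measured by quantitative real-time RT-PCR and expressed relative to the DMSO control.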

Series [4] deals with A549. In words: Antitumor activity against human A549 cells assessed as decrease in c-myc mRNA expression measured at 50 microM by RT-PCR analysis. The series is classed as functional, cell-based. The method in brief: as §2
The test system of series [5] is A549. In words: Down regulation of […] protein expression in human A549 cells measured at 50 uM by Western blot analysis. In kind it is functional, cell-based. In outline:
(§3)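 A549 cells were treated with 50 μM compound or DMSO and lysed in RIPA buffer; lysates were spun at 17 000g for 15 min at 4 °C and protein was measured by Bradford assay. 35 μg of protein was run on SDS-PAGE and semidry-transferred to nitrocellulose, then blocked 1 h in 5% BSA/TBS-0.1% Tween-20. Blots were probed overnight at 4 °C with anti-phospho-STAT3 and anti-STAT3 (1:1000) plus β-actin (1:20 000) as loading control, followed by secondary antibodies for 1.30 h at r.t.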

Series [6] has as its target Signal transducer and activator of transcription 3 (Homo sapiens) (UniProt P40763). As to the kind of experiment: Inhibition of phosphorylated STAT3 expression in human A549 cells measured at 50 uM by Western blot analysis. The series is classed as cell-based. The method in brief:
as §3

These results are taken from ChEMBL document CHEMBL5055625, “Saturated Oxo Fatty Acids (SOFAs): A Previously Unrecognized Class of Endogenous Bioactive Lipids Exhibiting a Cell Growth Inhibitory Activity” (J Med Chem, 2021).

What is called IC50 is the midpoint of a concentration-inhibition curve. Read a high IC50 as weaker potency in that assay.

Active and inactive are the calls of the source. The rule behind the calls is not given here.

Signal transducer and activator of transcription 3 (Homo sapiens), sequence (P40763 whole entry): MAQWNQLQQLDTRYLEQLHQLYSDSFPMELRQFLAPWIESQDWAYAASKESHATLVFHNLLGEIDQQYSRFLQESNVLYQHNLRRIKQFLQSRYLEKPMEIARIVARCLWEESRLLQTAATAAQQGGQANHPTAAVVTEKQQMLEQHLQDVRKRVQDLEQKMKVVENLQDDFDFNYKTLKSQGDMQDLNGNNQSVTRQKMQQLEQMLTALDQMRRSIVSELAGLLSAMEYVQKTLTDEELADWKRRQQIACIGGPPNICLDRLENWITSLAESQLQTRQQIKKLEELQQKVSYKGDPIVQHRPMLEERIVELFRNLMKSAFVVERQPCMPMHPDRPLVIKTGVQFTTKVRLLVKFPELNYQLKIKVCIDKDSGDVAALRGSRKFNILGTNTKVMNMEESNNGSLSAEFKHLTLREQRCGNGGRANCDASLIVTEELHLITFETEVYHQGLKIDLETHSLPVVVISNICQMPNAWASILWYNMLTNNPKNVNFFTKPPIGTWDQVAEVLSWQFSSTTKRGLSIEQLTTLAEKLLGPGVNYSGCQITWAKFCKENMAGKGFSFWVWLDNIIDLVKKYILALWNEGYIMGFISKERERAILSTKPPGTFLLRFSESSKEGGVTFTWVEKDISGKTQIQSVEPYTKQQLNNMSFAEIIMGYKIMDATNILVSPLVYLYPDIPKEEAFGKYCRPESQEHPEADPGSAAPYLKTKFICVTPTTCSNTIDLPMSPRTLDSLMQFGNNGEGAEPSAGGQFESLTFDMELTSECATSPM

For the compound `CCCCCCCCCCC[C@@H](O)CCCCCC(=O)O`, the Activity result in the series with HUVEC was “Non-Toxic”. Further, the inhibition of growth at 50 µM in the series with A549 [1] was above 50%.
For the compound `CCCCCCCCCCC(=O)CCCCCCC(=O)O`, the “growth inhibition (GI)” value in the series with Caco-2 and in the series on SF-268 was “inactive” each time. This compound also showed a half-maximal inhibitory concentration (IC50) in the series on A549 [2] of 37 µM. The inhibition of growth at 50 µM with A549 [1] is above 50%.
For the compound `CCCCCCCCCCCCCC(=O)CCCC(=O)O`, the IC50 with A549 [2] was determined as 49 µM. Further, the inhibition of growth at 50 µM with A549 [1] was above 50%.
In the case of `CCCCCCCCCCCC(=O)CCCCCC(=O)O`, the “growth inhibition (GI)” value in the series on Caco-2 and in the series on SF-268 was “inactive” each time. Further, the outcome in the series with A549 [3], in the series on A549 [4] and in the series on A549 [5] was Active. Further, the IC50 in the series on A549 [2] turned out to be 28 µM. For the same compound, the inhibition of growth at 50 µM in the series on A549 [1] is above 50%. In series [6], the inhibition entry is “Active”.
On to `CCCCCCCCCCCCC(=O)CCCCC(=O)O`, for which the Activity entry in the series on HUVEC is “Non-Toxic”. Moreover, the “growth inhibition (GI)” value with Caco-2 and with SF-268 was “inactive” in each case. For the same compound, the result in the series on A549 [3], in the series with A549 [4] and with A549 [5] was Active. In the series with A549 [2], the IC50 came out at 26 µM. In the series on A549 [1], the inhibition of growth at 50 µM is above 50%. Also, in [6], the inhibition entry is “Active”.
Regarding `CCCCCCCCCCCCCCCCCC(=O)O`, the “growth inhibition (GI)” value in the series on A549 [1] was “inactive”.
On the same count and under the same terms, the entry for `CCCCCCCCCCCCCCCC(=O)O` is “inactive”.
As for `CCCCCCCCCC(O)CCCCCCCC(=O)O` (stereo not drawn), the inhibition of growth at 50 µM in the series with A549 [1] was above 50%.
